ABCG2 block: human ABCG2 inhibition, ABCB1 as counter-screen; 0.1% of 190,000 active; AID 1325; inhibition, % at 6.6 µM; IgMXP3 cells, JC-1 efflux, flow cytometry;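 active means inhibition above 80%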;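 further: 0% = DMSO and 100% = nicardipine control wells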
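test system = two drug-resistant human cell lines, ABCG2 and ABCB1 | amount = 3 million cells/mL final, two lines in 1:1 ratio | reagent = JC-1 transporter substrate | doses = one concentration, 6.6 µM final | incubation = 10 min at 25 °C | signal = flow cytometric JC-1 green MFI at 530 nm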
Avidin bead fluor: compound fluoresces at 488/530 nm on avidin beads | 0.38% of 220,000 active | fluorescence (KMESF) at 10 µM | AID 1775 | compound fluorescence 488/530 nm, flow cytometry; hits give high values; in the data active means fluorescence above about 47
PKD1 inh: blocks activity of human protein kinase D1. PKD1 kinase fluorescence polarization assay. inhibition, % (no concentration beside the values). Q15139. 0.056% of 200,000 active
GSH bead fluor: GSH bead compound fluorescence profile; GSH beads flow cytometry, compound fluorescence 488/530 nm; hits give high values; fluorescence (KMESF) at 10 µM; 0.25% of 190,000 active; in the data active means fluorescence above about 89;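 further: glutathione beads carrying GST-tagged Bcl family fusion proteins plus one bare bead set; values are compound well signal with DMSO vehicle wells as background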
ABCB1 block: inhibitors of human ABCB1 transporter, ABCG2 counter-screen. P08183. CCRF-Adr cells, JC-1 efflux, flow cytometry. inhibition, % at 6.6 µM. 0.067% of 190,000 active; in the data active means inhibition above about 40%;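 further: 0% = vehicle and 100% = reference inhibitor; higher value means more JC-1 retained so stronger ABCB1 efflux block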
Lmaj promast: inhibitors of Leishmania major promastigote growth | Leishmania major promastigotes, resazurin fluorescence viability | inhibition, % at 10 µM | 9% of 200,000 active;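 further: promastigotes grown with compound for 44 hours at 28 °C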
The depositor's hits bear a star; . = no result shown. This is one part of a sample in which hits are shown more often than they occur. Unless noted, no stated cut-off is given here; in the data, active means inhibition above about 50%; inactive means the rest.

SMILES | ABCG2 block | Avidin bead fluor | PKD1 inh | GSH bead fluor | ABCB1 block | Lmaj promast
COc1ccc(C2(O)CC3CCC(C2)N3c2cc(C)nc(-c3ccccc3)n2)cc1 (centres undefined) | 4 | 27 | -3 | 23 | 2 | 63*
CCOC(=O)c1ccc(S(=O)(=O)NCC(c2ccc(N(C)C)cc2)c2c[nH]c3ccccc23)cc1 (centres undefined) | -4 | 10 | 4 | 9 | 0 | 1
O=C(c1ccccc1)c1cccc(NC(=O)c2ccc(Br)o2)c1 | 4 | 5 | 4 | 3 | 1 | 97*
COc1ccc(N2CCN(C(CNC(=O)c3ccco3)c3cccnc3)CC2)cc1 (centres undefined) | 1 | 9 | -2 | 14 | 0 | 46
CCOCCCNC(=S)NC1CC2CCC(C1)N2Cc1ccccc1 (centres undefined) | 1 | 10 | 3 | 15 | 0 | 88*
O=C(CCCC(=O)N(c1ccc2c(c1)OCCO2)C(C(=O)NC1CCCCC1)c1ccc(F)cc1)Nc1ccccn1 (centres undefined) | 3 | 22 | -15 | 12 | 1 | -1
Cc1cccc(C)c1NC(=O)C(NC=O)c1ccc(Cl)cc1 (centres undefined) | 0 | 37 | -5 | 16 | 0 | -3
CC(=O)c1ccc(OCCCN2CCCCC2)cc1 | 0 | 34 | 4 | 15 | 0 | 88*
O=C1OC(Oc2ccccc2)(c2ccccc2)c2ccccc21 (centres undefined) | 2 | 37 | 10 | 21 | 0 | 98*
c1ccc2c(N3CCCCC3)nc(N3CCCC3)nc2c1 | 0 | 8 | 0 | 35 | 1 | 99*
CCc1ccc(N(CC(=O)Nc2ccccc2C(=O)N2CCOCC2)S(C)(=O)=O)cc1 | -3 | 14 | -12 | 4 | 0 | 51*
N#C/C(=C\c1cccnc1)c1nc2ccccc2[nH]1 | . | 8 | . | . | . | .
O=S(=O)(c1ccc(Br)cc1)c1nc(-c2ccco2)oc1NCC1CCCO1 (centres undefined) | -1 | 7 | -7 | 10 | 0 | 36
Cn1c(C(=O)NC2CCCCC2)cc2sccc21 | 8 | 6 | 11 | 42 | 1 | 4
Cc1ccc(-n2c(N)c(C(=O)Nc3ccccc3F)sc2=S)cc1C | 7 | 10 | -7 | 27 | 0 | 3
O=C1Nc2c(c(=O)[nH]c(=O)n2-c2ccc(F)cc2)C1(NS(=O)(=O)c1ccccc1)C(F)(F)F (centres undefined) | . | 7 | . | . | . | .
CCc1cccc(NC(=S)N(CCCN2CCOCC2)C(C)c2cc3cccc(OC)c3o2)c1 (centres undefined) | 0 | 16 | -2 | 11 | 1 | 17
CCOC(=S)NC(=O)c1sc2ccccc2c1Cl | -2 | 9 | 0 | 17 | -1 | 16
CNCCCOc1ccc(C(C)(C)c2ccccc2)cc1 | 0 | 10 | 0 | 54 | 0 | 100*
O=C(CSc1ccc2ccccc2c1)Nc1ccncc1 | 8 | 12 | -10 | 10 | 0 | 12
O=S(=O)(NCC(Nc1ccc(Cl)cc1)c1ccccc1)c1ccccc1 (centres undefined) | 2 | 3 | -5 | 7 | 1 | 13
COC(=O)c1cc(OC)c(OC)cc1NC(=O)CSc1nnnn1Cc1ccccc1 | 36 | 16 | -3 | 35 | 0 | 4
O=C(CNc1ccccc1OC(F)F)N1CCc2ccccc21 | 6 | 9 | -4 | 16 | 0 | 8
O=C(NCCSc1ccccc1)c1cncc(Br)c1 | 3 | 91* | -2 | 18 | 1 | -2
CCN(CC)CCNc1nc2cc(OC)c(OC)cc2c2nc(-c3ccccc3)nn12 | 4 | 46 | 1 | 18 | 4 | 100*
SMILES | ABCG2 block | Avidin bead fluor | PKD1 inh | GSH bead fluor | ABCB1 block | Lmaj promast
Cc1cc(C)c(OCCN(C)Cc2ccccc2)c(Br)c1 | 2 | 6 | -4 | 11 | 1 | 12
Cc1c2c(n3c(nc4ccccc43)c1C#N)N(c1ccccc1)CC2 | 16 | 11 | 1 | 10 | 4 | 53*
Cn1c(=O)c2c(nc(SCCN3CCCCC3)n2Cc2ccccc2)n(C)c1=O | 0 | 15 | -3 | 21 | 0 | 90*
NNC(=O)c1ccc(CSc2n[nH]c(=O)[nH]c2=O)cc1 | . | 11 | . | . | . | .
Cc1onc(-c2ccccc2)c1C(=O)Nc1ccncc1 | 2 | 50* | -2 | 12 | 0 | 1
CS(=O)(=O)N1CCN(c2ccccc2NC(=O)c2ccc(-c3ccc(Cl)cc3Cl)o2)CC1 | 6 | 15 | -14 | 35 | 7 | 91*

Screening results (PubChem)
